# Legend:
# MCF7 [1] = experiment: Effect on hydrogen peroxide level in human MCF7 cells assessed per mg protein at 2 ug/ml by Wolf's method after 24 hrs (reference value: 12.50 +/- 1.54 nmol/mg of protein); format: functional
# MCF7 [2] = experiment: Effect on hydrogen peroxide level in human MCF7 cells assessed per mg protein at 5 ug/ml by Wolf's method after 24 hrs (reference value: 12.50 +/- 1.54 nmol/mg of protein); format: functional
# MCF7 [3] = experiment: Effect on hydrogen peroxide level in human MCF7 cells assessed per mg protein at 10 ug/ml by Wolf's method after 24 hrs (reference value: 12.50 +/- 1.54 nmol/mg of protein); format: functional
# MCF7 [4] = experiment: Effect on hydrogen peroxide level in human MCF7 cells assessed per mg protein at 20 ug/ml by Wolf's method after 24 hrs (reference value: 12.50 +/- 1.54 nmol/mg of protein); format: functional
# MCF7 [5] = experiment: Decrease in CAT level in human MCF7 cells; format: functional, cell-based
# MCF7 [6] = experiment: Decrease in glutathione peroxidase level in human MCF7 cells; format: functional, cell-based
# MCF7 [7] = experiment: Decrease in glutathione level in human MCF7 cells; format: functional, cell-based
# MCF7 [8] = experiment: Increase in hydrogen peroxide level in human MCF7 cells; format: functional, cell-based
# MCF7 [9] = experiment: Increase in SOD level in human MCF7 cells; format: functional, cell-based
# MCF7 [10] = experiment: Effect on DNA level in human MCF7 cells assessed per 10 '6 cells at 2 ug/ml after 24 hrs (reference value: 6.80 +/- 0.70 ug/10^6 cells); format: functional
# Summary of the method: (§1)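 After 24 h exposure of MCF-7 cells to compound at 2, 5, 10 or 20 µg/ml at 37 °C, nucleic acids were precipitated from cell homogenates. DNA was extracted and assayed by the Zhou et al. method, and RNA by a kit-derived procedure. Results given per 10⁶ cells as means ± S.E. of four experiments versus untreated control.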
# MCF7 [11] = experiment: Effect on DNA level in human MCF7 cells assessed per 10 '6 cells at 5 ug/ml after 24 hrs (reference value: 6.80 +/- 0.70 ug/10^6 cells); format: functional; summary of the method: as §1
# MCF7 [12] = experiment: Effect on DNA level in human MCF7 cells assessed per 10 '6 cells at 10 ug/ml after 24 hrs (reference value: 6.80 +/- 0.70 ug/10^6 cells); format: functional; summary of the method: as §1
# MCF7 [13] = experiment: Effect on DNA level in human MCF7 cells assessed per 10 '6 cells at 20 ug/ml after 24 hrs (reference value: 6.80 +/- 0.70 ug/10^6 cells); format: functional; summary of the method: as §1
# MCF7 [14] = experiment: Effect on RNA level in human MCF7 cells assessed per 10 '6 cells at 2 ug/ml after 24 hrs (reference value: 11.50 +/- 0.70 ug/10^6 cells); format: functional; summary of the method: as §1
# MCF7 [15] = experiment: Effect on RNA level in human MCF7 cells assessed per 10 '6 cells at 5 ug/ml after 24 hrs (reference value: 11.50 +/- 0.70 ug/10^6 cells); format: functional; summary of the method: as §1
# MCF7 [16] = experiment: Effect on RNA level in human MCF7 cells assessed per 10 '6 cells at 10 ug/ml after 24 hrs (reference value: 11.50 +/- 0.70 ug/10^6 cells); format: functional; summary of the method: as §1
# MCF7 [17] = experiment: Effect on RNA level in human MCF7 cells assessed per 10 '6 cells at 20 ug/ml after 24 hrs (reference value: 11.50 +/- 0.70 ug/10^6 cells); format: functional; summary of the method: as §1
# MCF7 [18] = experiment: Decrease in DNA level in human MCF7 cells assessed per 10 '6 cells after 24 hrs relative to control; format: functional, cell-based; summary of the method: as §1
# MCF7 [19] = experiment: Decrease in RNA level in human MCF7 cells assessed per 10 '6 cells after 24 hrs relative to control; format: functional, cell-based; summary of the method: as §1
# MCF7 [20] = experiment: Antiproliferative activity against human MCF7 cells after 24 hrs by MTT assay; format: functional, cell-based; settings: for IC50: MCF7, 24 h
# Summary of the method: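 MCF-7 cells (DMEM, 10% heat-inactivated FCS, penicillin/streptomycin, 37 °C, 5% CO2) plated at 0.65 × 10⁵ cells/well and given 24 h to attach. Exposed to compound or cisplatin at 2, 5, 10 or 20 µg/ml for 24 h at 37 °C. MTT added for 4 h, formazan dissolved in DMSO, absorbance read at 570 nm. Viability taken relative to untreated cells and IC50 derived.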
# MCF7 [21] = experiment: Effect on SOD level in human MCF7 cells assessed per mg protein at 2 ug/ml after 24 hrs (reference value: 27.61+/- 3.72 U/mg of protein); format: functional
# MCF7 [22] = experiment: Effect on SOD level in human MCF7 cells assessed per mg protein at 5 ug/ml after 24 hrs (reference value: 27.61+/- 3.72 U/mg of protein); format: functional
# MCF7 [23] = experiment: Effect on SOD level in human MCF7 cells assessed per mg protein at 10 ug/ml after 24 hrs (reference value: 27.61+/- 3.72 U/mg of protein); format: functional
# MCF7 [24] = experiment: Effect on SOD level in human MCF7 cells assessed per mg protein at 20 ug/ml after 24 hrs (reference value: 27.61+/- 3.72 U/mg of protein); format: functional
# MCF7 [25] = experiment: Effect on CAT level in human MCF7 cells assessed per mg protein at 2 ug/ml after 24 hrs (reference value: 7.90+/- 0.67 U/mg of protein); format: functional
# MCF7 [26] = experiment: Effect on CAT level in human MCF7 cells assessed per mg protein at 5 ug/ml after 24 hrs (reference value: 7.90+/- 0.67 U/mg of protein); format: functional
# MCF7 [27] = experiment: Effect on CAT level in human MCF7 cells assessed per mg protein at 10 ug/ml after 24 hrs (reference value: 7.90+/- 0.67 U/mg of protein); format: functional
# MCF7 [28] = experiment: Effect on CAT level in human MCF7 cells assessed per mg protein at 20 ug/ml after 24 hrs (reference value: 7.90+/- 0.67 U/mg of protein); format: functional
# MCF7 [29] = experiment: Effect on glutathione peroxidase level in human MCF7 cells assessed per mg protein at 2 ug/ml after 24 hrs (reference value: 11.20 +/- 1.36 U/mg of protein); format: functional
# MCF7 [30] = experiment: Effect on glutathione peroxidase level in human MCF7 cells assessed per mg protein at 5 ug/ml after 24 hrs (reference value: 11.20 +/- 1.36 U/mg of protein); format: functional
# MCF7 [31] = experiment: Effect on glutathione peroxidase level in human MCF7 cells assessed per mg protein at 10 ug/ml after 24 hrs (reference value: 11.20 +/- 1.36 U/mg of protein); format: functional
# MCF7 [32] = experiment: Effect on glutathione peroxidase level in human MCF7 cells assessed per mg protein at 20 ug/ml after 24 hrs (reference value: 11.20 +/- 1.36 U/mg of protein); format: functional
# MCF7 [33] = experiment: Effect on glutathione level in human MCF7 cells assessed per mg protein at 2 ug/ml by Ellman method after 24 hrs (reference value: 39.82 +/- 4.20 nmol/mg of protein); format: functional
# MCF7 [34] = experiment: Effect on glutathione level in human MCF7 cells assessed per mg protein at 5 ug/ml by Ellman method after 24 hrs (reference value: 39.82 +/- 4.20 nmol/mg of protein); format: functional
# MCF7 [35] = experiment: Effect on glutathione level in human MCF7 cells assessed per mg protein at 10 ug/ml by Ellman method after 24 hrs (reference value: 39.82 +/- 4.20 nmol/mg of protein); format: functional
# MCF7 [36] = experiment: Effect on glutathione level in human MCF7 cells assessed per mg protein at 20 ug/ml by Ellman method after 24 hrs (reference value: 39.82 +/- 4.20 nmol/mg of protein); format: functional
SMILES,Activity (MCF7 [1]) [nmol],Activity (MCF7 [2]) [nmol],Activity (MCF7 [3]) [nmol],Activity (MCF7 [4]) [nmol],Activity (MCF7 [5]),Activity (MCF7 [6]),Activity (MCF7 [7]),Activity (MCF7 [8]),Activity (MCF7 [9]),Activity (MCF7 [10]) [µg/10^6 cells],Activity (MCF7 [11]) [µg/10^6 cells],Activity (MCF7 [12]) [µg/10^6 cells],Activity (MCF7 [13]) [µg/10^6 cells],Activity (MCF7 [14]) [µg/10^6 cells],Activity (MCF7 [15]) [µg/10^6 cells],Activity (MCF7 [16]) [µg/10^6 cells],Activity (MCF7 [17]) [µg/10^6 cells],Activity (MCF7 [18]),Activity (MCF7 [19]),Activity (MCF7 [20]),other results
Cc1nc(-n2ncc3c(Cl)ncnc32)c2c3c(sc2n1)CCc1ccccc1-3,28.23,25.45,37.85,52.33,Dose-dependent effect,Dose-dependent effect,Dose-dependent effect,Dose-dependent effect,Dose-dependent effect,4.85,4.46,4,3.85,8.75,7.5,6.7,6.5,Dose-dependent effect,Dose-dependent effect,Dose-dependent effect,IC50 (MCF7 [20]): 7 µg/mL; Activity (MCF7 [21]): 80.2 U/mg protein; Activity (MCF7 [22]): 90.6 U/mg protein; Activity (MCF7 [23]): 160 U/mg protein; Activity (MCF7 [24]): 201 U/mg protein; Activity (MCF7 [25]): 5.8 U/mg protein; Activity (MCF7 [26]): 4.9 U/mg protein; Activity (MCF7 [27]): 4.2 U/mg protein; Activity (MCF7 [28]): 3.65 U/mg protein; Activity (MCF7 [29]): 8 U/mg protein; Activity (MCF7 [30]): 7.6 U/mg protein; Activity (MCF7 [31]): 7 U/mg protein; Activity (MCF7 [32]): 6.7 U/mg protein; Activity (MCF7 [33]): 35.8 nmol; Activity (MCF7 [34]): 29.5 nmol; Activity (MCF7 [35]): 27.2 nmol; Activity (MCF7 [36]): 25 nmol
Cc1nc(-n2ncc3c(S[C@@H]4O[C@H](CO)[C@@H](O)[C@H]4O)ncnc32)c2c3c(sc2n1)CCc1ccccc1-3,21.23,28.45,35.85,40.33,Dose-dependent effect,Dose-dependent effect,Dose-dependent effect,Dose-dependent effect,Dose-dependent effect,5.35,5.16,4.86,4.45,9.5,8.9,7.7,7.22,Dose-dependent effect,Dose-dependent effect,Dose-dependent effect,IC50 (MCF7 [20]): 9.4 µg/mL; Activity (MCF7 [21]): 70.4 U/mg protein; Activity (MCF7 [22]): 80.2 U/mg protein; Activity (MCF7 [23]): 110 U/mg protein; Activity (MCF7 [24]): 161 U/mg protein; Activity (MCF7 [25]): 6.85 U/mg protein; Activity (MCF7 [26]): 6 U/mg protein; Activity (MCF7 [27]): 5.7 U/mg protein; Activity (MCF7 [28]): 5.35 U/mg protein; Activity (MCF7 [29]): 9 U/mg protein; Activity (MCF7 [30]): 6.6 U/mg protein; Activity (MCF7 [31]): 6 U/mg protein; Activity (MCF7 [32]): 5.4 U/mg protein; Activity (MCF7 [33]): 43.35 nmol; Activity (MCF7 [34]): 40.12 nmol; Activity (MCF7 [35]): 33.11 nmol; Activity (MCF7 [36]): 30 nmol

# — ChEMBL document CHEMBL1759915, “Synthesis and anticancer effects of some novel pyrazolo[3,4-d]pyrimidine derivatives by generating reactive oxygen species in human breast adenocarcinoma cells” (Eur J Med Chem, 2011)
